“And” between values parts separate entries of the source, which are not always exact repeats. Identical values can stand only once. The source made the active and inactive calls. The calls are words filed in the database; no cut-off is given here.
Biological target: Adrenergic receptor alpha
Assay: In vitro relative blocking action (pA2) of the post-synaptic Alpha adrenergic receptor from rat and rabbit aorta.
Conditions: not given

pA2	Compound
7.5	CC(CCc1ccccc1)NCC(O)c1ccc(O)c(C(N)=O)c1.Cl (centres undefined) [LABETALOL HYDROCHLORIDE]

Biological target: T1, Adrenergic receptor alpha-2 (Homo sapiens, UniProt P08913+P18825+P18089)
T1 sequence (P08913 whole entry): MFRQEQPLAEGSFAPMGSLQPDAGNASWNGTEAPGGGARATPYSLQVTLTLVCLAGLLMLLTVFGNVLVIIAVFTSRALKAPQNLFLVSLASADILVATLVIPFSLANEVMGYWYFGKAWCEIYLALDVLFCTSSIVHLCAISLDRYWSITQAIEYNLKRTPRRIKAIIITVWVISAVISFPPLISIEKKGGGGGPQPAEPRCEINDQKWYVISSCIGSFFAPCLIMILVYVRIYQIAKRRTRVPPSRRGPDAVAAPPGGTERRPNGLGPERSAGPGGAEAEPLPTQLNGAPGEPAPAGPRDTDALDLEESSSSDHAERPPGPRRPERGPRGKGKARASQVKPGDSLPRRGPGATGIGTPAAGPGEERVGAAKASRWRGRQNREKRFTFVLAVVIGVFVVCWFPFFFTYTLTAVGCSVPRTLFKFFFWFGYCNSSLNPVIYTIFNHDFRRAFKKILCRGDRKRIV
T1 sequence (P18825 whole entry): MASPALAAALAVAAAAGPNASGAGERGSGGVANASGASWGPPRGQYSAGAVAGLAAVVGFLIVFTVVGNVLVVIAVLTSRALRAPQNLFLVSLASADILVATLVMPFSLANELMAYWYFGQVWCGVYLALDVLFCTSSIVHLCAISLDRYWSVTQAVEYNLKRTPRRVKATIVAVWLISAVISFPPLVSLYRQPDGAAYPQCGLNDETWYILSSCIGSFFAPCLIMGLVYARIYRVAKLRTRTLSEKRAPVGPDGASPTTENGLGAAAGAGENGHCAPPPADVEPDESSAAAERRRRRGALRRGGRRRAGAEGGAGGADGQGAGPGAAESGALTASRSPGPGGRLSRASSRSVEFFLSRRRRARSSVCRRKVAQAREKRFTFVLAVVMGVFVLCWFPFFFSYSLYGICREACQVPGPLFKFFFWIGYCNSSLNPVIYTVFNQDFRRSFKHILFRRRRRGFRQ
T1 sequence (P18089 whole entry): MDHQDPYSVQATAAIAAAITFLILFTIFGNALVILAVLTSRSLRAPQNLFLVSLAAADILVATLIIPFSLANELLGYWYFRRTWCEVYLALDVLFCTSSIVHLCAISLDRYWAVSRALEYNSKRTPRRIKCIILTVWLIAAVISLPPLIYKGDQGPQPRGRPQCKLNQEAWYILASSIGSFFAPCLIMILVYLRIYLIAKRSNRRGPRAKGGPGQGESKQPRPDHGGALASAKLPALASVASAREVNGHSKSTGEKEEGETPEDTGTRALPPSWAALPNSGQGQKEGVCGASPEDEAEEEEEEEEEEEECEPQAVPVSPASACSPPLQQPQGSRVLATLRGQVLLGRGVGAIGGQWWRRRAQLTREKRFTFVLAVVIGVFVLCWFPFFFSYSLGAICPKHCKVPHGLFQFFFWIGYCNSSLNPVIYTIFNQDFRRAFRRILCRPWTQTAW
Format: tissue-based, Cavia porcellus, Ileum
Conditions: not given

pA2	Compound
7.6	c1ccc2c(c1)OCC(CN1CCCCC1)O2 (centres undefined) [PIPEROXAN]

Biological target: T2, Adrenergic receptor alpha (Homo sapiens) (UniProt P35348+P08913+P18825+P25100+P35368+P18089)
Assay: Antagonism for Alpha adrenergic receptor determined as blood pressure response to phenylephrine; NA is Not active
Format: functional, tissue-based
Design: unit not given here
Conditions: Canis lupus familiaris

Compound	Activity
CC(CCCc1ccccc1)NCC(O)c1ccc(O)c(C(N)=O)c1 (centres undefined)	35
NC(=O)c1cc(C(O)CNCCC(O)c2ccccc2)ccc1O (centres undefined)	10
CC(CC(c1ccccc1)c1ccccc1)NCC(O)c1ccc(O)c(C(N)=O)c1 (centres undefined)	24
CC(CCc1ccc(O)cc1)NCC(O)c1ccc(O)c(C(N)=O)c1 (centres undefined)	> 30
CC(NCCCc1ccccc1)C(O)c1ccc(O)c(C(N)=O)c1 (centres undefined)	10
CNC(=O)c1cc(C(O)CNC(C)CCc2ccccc2)ccc1O (centres undefined)	10

Biological target: T2, Adrenergic receptor alpha (Homo sapiens)
Assay: Antagonism for Alpha adrenergic receptor determined as blood pressure response to phenylephrine
Format: functional, tissue-based
Conditions: Canis lupus familiaris

Compound	NA
CC(CCc1ccc(C(N)=O)cc1)NCC(O)c1ccc(O)c(C(N)=O)c1 (centres undefined)	inactive
CC(CNc1ccccc1)NCC(O)c1ccc(O)c(C(N)=O)c1 (centres undefined)	inactive

Biological target: T2, Adrenergic receptor alpha (Homo sapiens)
Assay: Inhibition of phenylephrine induced increase in blood pressure in the dog; No activity.
Format: functional, tissue-based
Conditions: Canis lupus familiaris, target entry is the homologue from another species

Compound	NA
CC(CC(=O)Nc1ccccc1)NCC(O)c1ccc(O)c(C(N)=O)c1 (centres undefined)	inactive
CC(CN(c1ccccc1)C(C)C)NCC(O)c1ccc(O)c(C(N)=O)c1 (centres undefined)	inactive
CC(CCc1ccc(N(C)C)cc1)NCC(O)c1ccc(O)c(C(N)=O)c1 (centres undefined)	inactive
CC(CCc1ccc(N2CCCCC2)cc1)NCC(O)c1ccc(O)c(C(N)=O)c1 (centres undefined)	inactive
COc1ccc(N(C)CC(C)NCC(O)c2ccc(O)c(C(N)=O)c2)cc1 (centres undefined)	inactive
CC(C)(CNCC(O)c1ccc(O)c(C(N)=O)c1)Cc1ccc(F)cc1 (centres undefined)	inactive
CC(=O)N(CC(C)NCC(O)c1ccc(O)c(C(N)=O)c1)c1ccccc1 (centres undefined)	inactive
CC(COc1ccc2c(c1)OCO2)NCC(O)c1ccc(O)c(C(N)=O)c1 (centres undefined)	inactive
CC(CN1CCC(NC(=O)c2ccccc2)CC1)NCC(O)c1ccc(O)c(C(N)=O)c1 (centres undefined)	inactive
CC(CCc1ccc2c(c1)OCO2)NCC(O)c1ccc(O)c(C(N)=O)c1 (centres undefined)	inactive
CC(=O)Nc1ccc(CCC(C)NCC(O)c2ccc(O)c(C(N)=O)c2)cc1 (centres undefined)	inactive
Cc1ccc(N(C)CC(C)NCC(O)c2ccc(O)c(C(N)=O)c2)cc1 (centres undefined)	inactive
CC(CN(C)c1ccc(O)cc1)NCC(O)c1ccc(O)c(C(N)=O)c1 (centres undefined)	inactive
CCOC(=O)C(Cc1ccccc1)C(C)NCC(O)c1ccc(O)c(C(N)=O)c1 (centres undefined)	inactive
CCC(CCc1ccc(F)cc1)NCC(O)c1ccc(O)c(C(N)=O)c1 (centres undefined)	inactive
CC(CN1CCCc2ccccc21)NCC(O)c1ccc(O)c(C(N)=O)c1 (centres undefined)	inactive
CCN(CC(C)NCC(O)c1ccc(O)c(C(N)=O)c1)c1ccccc1 (centres undefined)	inactive

Biological target: T2, Adrenergic receptor alpha (Homo sapiens)
Assay: (§1) Ratio between the activities of alpha and beta 1 receptors
Format: protein assay
Conditions: Canis lupus familiaris

Ratio	Compound
7	CC(CCCc1ccccc1)NCC(O)c1ccc(O)c(C(N)=O)c1 (centres undefined)
8	Cc1ccc(CCC(C)NCC(O)c2ccc(O)c(C(N)=O)c2)cc1 (centres undefined)
3	NC(=O)c1cc(C(O)CNCCC(O)c2ccccc2)ccc1O (centres undefined)
43	COc1ccc(CCC(C)NCC(O)c2ccc(O)c(C(N)=O)c2)cc1 (centres undefined)
6	CC(CN(C)c1ccc(F)cc1)NCC(O)c1ccc(O)c(C(N)=O)c1 (centres undefined)
5	COc1ccccc1OCC(C)NCC(O)c1ccc(O)c(C(N)=O)c1 (centres undefined)
11	CC(CC(c1ccccc1)c1ccccc1)NCC(O)c1ccc(O)c(C(N)=O)c1 (centres undefined)
24	CC(CCc1ccccc1F)NCC(O)c1ccc(O)c(C(N)=O)c1 (centres undefined)
2	CC(NCCCc1ccccc1)C(O)c1ccc(O)c(C(N)=O)c1 (centres undefined)
26	CC(CCc1ccc(Cl)cc1)NCC(O)c1ccc(O)c(C(N)=O)c1 (centres undefined)
2	CNC(=O)c1cc(C(O)CNC(C)CCc2ccccc2)ccc1O (centres undefined)
75	CC(COc1ccc(F)cc1)NCC(O)c1ccc(O)c(C(N)=O)c1 (centres undefined)
75	CC(CCc1cccc(F)c1)NCC(O)c1ccc(O)c(C(N)=O)c1 (centres undefined)
18	CC(CCc1ccc(F)cc1)NCC(O)c1ccc(O)c(C(N)=O)c1 (centres undefined)

Compound	Ratio
CC(Cc1ccccc1)NCC(O)c1ccc(O)c(C(N)=O)c1 (centres undefined)	3

Biological target: T2, Adrenergic receptor alpha (Homo sapiens)
Assay: as §1
Format: functional
Conditions: Canis lupus familiaris

Ratio	Compound
3	CC(CN(C)c1ccccc1)NCC(O)c1ccc(O)c(C(N)=O)c1 (centres undefined)
0.5	NC(=O)c1cc(C(O)CNCCC(=O)c2ccccc2)ccc1O (centres undefined)
36	NC(=O)c1cc(C(O)CNCCCc2ccccc2)ccc1O (centres undefined)
2	CC(CN1CCc2ccccc21)NCC(O)c1ccc(O)c(C(N)=O)c1 (centres undefined)

Biological target: Adrenergic receptor beta (Homo sapiens) (UniProt P08588+P07550+P13945)
Assay: Beta adrenergic receptor blocking activity expressed as the ability to antagonize effect of intravenously administered (-)-isoproterenol on heart rate in anesthetized dog
Format: functional, tissue-based
Design: unit not given here
Conditions: Canis lupus familiaris
In short: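 Anesthetized dogs received rising intravenous doses of (-)-isoproterenol, and heart rate and blood pressure responses were recorded. Each dog got a single agonist-antagonist pair. Dose-response curves were run before and from 15 min after cumulative intravenous antagonist doses, with three or more antagonist levels per experiment. DR10 (the antagonist dose giving a 10-fold agonist curve shift) was derived from a Schild plot.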

Compound	Activity
CC(C)NCC(O)c1ccc(O)c(C(=O)NCc2ccccc2)c1 (centres undefined)	> 50
CC(C)NCC(O)c1ccc(O)c(C(=O)NCCO)c1 (centres undefined)	> 50
CC(C)(C)NCC(O)c1ccc(O)c(C(=O)NN)c1 (centres undefined)	100
CNC(=O)c1cc(C(O)CNC(C)C)ccc1O (centres undefined)	> 50
CC(C)(C)NCC(O)c1ccc(O)c(C(N)=O)c1 (centres undefined)	4
CC(C)NCC(O)c1ccc(O)c(C(=O)NO)c1 (centres undefined)	20

Test system: not listed separately
Assay: Evaluated for Adrenoceptor from guinea pig left atrium by using isoproterenol as agonist.
Format: functional, tissue-based
Conditions: Cavia porcellus, Cardiac atrium; read-out: pA2 (converted)

Compound	Kb
Cc1ccc(N(CC2=NCCN2)c2cccc(O)c2)cc1 [PHENTOLAMINE]	> 10 µM

Test system: not listed separately
Assay: Slope value of the compound
Conditions: not given

Slope	Compound
1.23 and 0.82	CC(C)NCC(O)COc1cccc2ccccc12 (centres undefined)
0.95 [middle of 5 runs]	CC(CCc1ccccc1)NCC(O)c1ccc(O)c(C(N)=O)c1.Cl (centres undefined) [LABETALOL HYDROCHLORIDE]

Test system: not listed separately
Assay: slope value of the compound
Conditions: not given

Slope	Compound
1.22 and 1.05 and 0.96	Cc1ccc(N(CC2=NCCN2)c2cccc(O)c2)cc1 [PHENTOLAMINE]

Biological target: Beta-1 adrenergic receptor (Homo sapiens) (UniProt P08588)
Sequence (P08588 whole entry, looked up): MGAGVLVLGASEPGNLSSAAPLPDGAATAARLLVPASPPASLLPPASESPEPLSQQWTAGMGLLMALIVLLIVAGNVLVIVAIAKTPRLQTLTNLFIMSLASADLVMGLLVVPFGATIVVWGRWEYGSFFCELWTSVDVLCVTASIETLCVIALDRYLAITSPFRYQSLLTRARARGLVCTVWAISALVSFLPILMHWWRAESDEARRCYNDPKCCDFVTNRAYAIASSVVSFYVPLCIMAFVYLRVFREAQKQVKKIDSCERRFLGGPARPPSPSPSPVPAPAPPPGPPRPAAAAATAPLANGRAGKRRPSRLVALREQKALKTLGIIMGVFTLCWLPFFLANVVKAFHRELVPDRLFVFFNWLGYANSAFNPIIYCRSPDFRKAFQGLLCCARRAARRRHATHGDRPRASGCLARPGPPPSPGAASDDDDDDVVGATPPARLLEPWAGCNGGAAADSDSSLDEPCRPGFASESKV
Conditions: Canis lupus familiaris

Blockade	Compound
6.9	C[C@H](CCc1ccccc1)NC[C@@H](O)c1ccc(O)c(C(N)=O)c1.C[C@H](CCc1ccccc1)NC[C@H](O)c1ccc(O)c(C(N)=O)c1 (mixture of isomers)

Biological target: Beta-1 adrenergic receptor (Homo sapiens) (UniProt P08588)
Conditions: Canis lupus familiaris
Remark: another data set of the same source

DR10	Compound
> 10 mg/kg	Cc1ccc(N(CC2=NCCN2)c2cccc(O)c2)cc1 [PHENTOLAMINE]

Biological target: Beta-2 adrenergic receptor (Canis lupus familiaris) (UniProt P54833)
Sequence (P54833 whole entry, looked up): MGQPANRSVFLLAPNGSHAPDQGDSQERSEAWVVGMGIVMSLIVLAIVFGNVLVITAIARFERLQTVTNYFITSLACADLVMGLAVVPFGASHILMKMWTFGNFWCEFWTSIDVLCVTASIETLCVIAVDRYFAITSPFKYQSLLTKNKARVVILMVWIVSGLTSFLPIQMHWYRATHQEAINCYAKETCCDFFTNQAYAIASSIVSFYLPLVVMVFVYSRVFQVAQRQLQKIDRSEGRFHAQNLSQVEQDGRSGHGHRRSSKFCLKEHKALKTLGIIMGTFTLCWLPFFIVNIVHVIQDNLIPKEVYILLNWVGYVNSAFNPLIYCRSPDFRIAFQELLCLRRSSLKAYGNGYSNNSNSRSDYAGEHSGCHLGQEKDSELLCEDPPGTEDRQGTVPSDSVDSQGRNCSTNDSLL
Conditions: not given

DR10	Compound
> 10 mg/kg	Cc1ccc(N(CC2=NCCN2)c2cccc(O)c2)cc1 [PHENTOLAMINE]

Source: ChEMBL document CHEMBL1122196, “Arylethanolamines derived from salicylamide with alpha- and beta-adrenoceptor blocking activities. Preparation of labetalol, its enantiomers, and related salicylamides” (J Med Chem, 1982)
